Biological target: T1, Tumor necrosis factor ligand superfamily member 11 (Mus musculus, UniProt O35235)
T1 sequence (O35235 whole entry): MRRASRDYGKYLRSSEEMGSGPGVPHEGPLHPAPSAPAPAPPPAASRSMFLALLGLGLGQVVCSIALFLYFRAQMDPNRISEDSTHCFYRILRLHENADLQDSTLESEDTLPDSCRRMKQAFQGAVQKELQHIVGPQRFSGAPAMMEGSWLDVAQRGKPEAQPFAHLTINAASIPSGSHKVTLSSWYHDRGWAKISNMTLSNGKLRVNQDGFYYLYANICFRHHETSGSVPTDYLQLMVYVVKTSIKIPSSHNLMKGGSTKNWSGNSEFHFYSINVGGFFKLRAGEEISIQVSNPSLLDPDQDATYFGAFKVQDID
Assay: Inhibition of recombinant mouse RANKL-induced TRAP activity in mouse RAW264.7 cells using 4-nitrophenyl phosphate as TRAP substrate preincubated for 4 days followed by substrate addition measured after 15 mins by ELISA reader analysis
Procedure, shortened: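 RAW264.7 cells (2 × 10⁴ per well) were cultured 4 days in α-MEM with 10% FBS, 2 mM L-glutamine and murine RANKL 100 ng/mL, with or without compound. Cells were lysed in 0.1% Triton X-100/50 mM Tris-HCl pH 7.2 on ice. They were incubated with 2 mg/mL 4-nitrophenyl phosphate in 0.09 M citrate for 15 min at 37 °C, stopped with 0.1 N NaOH, and read at 405 nm. Protein was measured by BCA.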

SMILES: O=c1oc2ccccc2c(=O)n1-c1ccc(Cl)cc1F
- IC50: 10.6 µM

SMILES: C#Cc1cccc(-n2c(=O)oc3ccc(-c4ccc(F)cc4F)cc3c2=O)c1
- IC50: 3.7 µM

SMILES: O=c1oc2ccc(-c3ccc(F)cc3F)cc2c(=O)n1-c1cccc(C(F)(F)F)c1
- IC50: 4.29 µM

SMILES: O=c1oc2ccc(-c3ccc(F)cc3F)cc2c(=O)n1-c1cc(F)ccc1F
- IC50: 4.31 µM
